Data reported in ChEMBL document CHEMBL2401718, “Structure-cytotoxic activity relationship of 3-arylideneflavanone and chromanone (E,Z isomers) and 3-arylflavones” (Bioorg Med Chem Lett, 2013).

Legend:
WM-115 = test: Cytotoxicity against human WM115 cells after 46 hrs by MTT assay; assay type: functional, cell-based; settings: WM-115, 46 h
Method in brief: (§1)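 MTT read-out of survival in cells treated with test compound and compared with untreated control cells. IC50 is the concentration that lowers the surviving cell fraction to 50% of control. Values are means (μM) ± standard deviation from 3 experiments, each run in quintuple. Cancer-line IC50s were compared with normal-cell (HUVEC) IC50s by unpaired t-test.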

HL-60 = test: Cytotoxicity against human HL60 cells after 46 hrs by MTT assay; assay type: functional, cell-based; settings: HL-60, 46 h; method in brief: as §1
NALM-6 = test: Cytotoxicity against human NALM6 cells after 46 hrs by MTT assay; assay type: functional, cell-based; settings: NALM-6, 46 h; method in brief: as §1
[1] = Lipophilicity, log P of the compound by HPLC analysis; assay type: physicochemical
HUVEC = test: Cytotoxicity against HUVEC after 46 hrs by MTT assay; assay type: cell-based; settings: Homo sapiens; method in brief: as §1

SMILES	logP [1]	IC50 (WM-115) [µM]	IC50 (HL-60) [µM]	IC50 (NALM-6) [µM]	IC50 (HUVEC) [µM]
O=C1/C(=C/c2ccc(O)cc2)COc2ccccc21	3.1	69	5.7	32.3	
O=C1/C(=C/c2ccccc2)COc2ccccc21	3.07	53.7	5.4	6.2	
O=c1c(Cc2ccc(O)cc2)coc2ccccc12	3.33	57.2	46.7	49.8	
O=C1/C(=C\c2ccccc2)C(c2ccccc2)Oc2ccc(O)cc21 (stereo unspecified)	3.45	9.1	7.3	58.8	
O=C1/C(=C\c2ccccc2)COc2ccccc21	2.89	13.5	6.7	5.5	
O=C1/C(=C\c2ccc(O)cc2)COc2ccccc21	2.92	12.1	6.5	466	
O=c1c(Cc2ccc([N+](=O)[O-])cc2)coc2ccccc12	3.93	6.1	2.4	5	5.4
N#Cc1ccc(Cc2coc3ccccc3c2=O)cc1	3.58	6.3	3.8	4.8	
O=c1c(Cc2ccc(F)cc2)coc2ccccc12	4.02	53.2	19.1	8.2	
O=c1c(Cc2cccc(O)c2)coc2ccccc12	3.31	17.6	6.3	7.3	
O=C1CCOc2ccccc21 [CHROMANONE]		> 1000	677	674	
O=C1CC(c2ccccc2)Oc2ccccc21 (stereo unspecified) [FLAVANONE]		71.2	51.1	57.6	
O=C1C[C@@H](c2ccc(O)cc2)Oc2cc(O)cc(O)c21 [NARINGENIN]		525	414	426	
O=c1c(O)c(-c2ccc(O)c(O)c2)oc2cc(O)cc(O)c12 [QUERCETIN]		178	58	77.1	

The next lines start with results.

logP [1]	SMILES	IC50 (WM-115) [µM]	IC50 (HL-60) [µM]	IC50 (NALM-6) [µM]	IC50 (HUVEC) [µM]
2.98	O=C1/C(=C/c2ccncc2)C(c2ccccc2)Oc2ccccc21 (stereo unspecified)	6.3	0.9	1.6	5.77
2.85	O=C1/C(=C\c2ccncc2)C(c2ccccc2)Oc2ccccc21 (stereo unspecified)	4.6	1.1	0.7	5.14
3.9	O=C1/C(=C\c2ccccc2)C(c2ccccc2)Oc2ccccc21 (stereo unspecified)	52.6	27.3	> 1000	
3.9	O=C1/C(=C/c2ccccc2)C(c2ccccc2)Oc2ccccc21 (stereo unspecified)	59.4	33.3	29.5	
3.5	O=C1/C(=C/c2ccccc2)C(c2ccccc2)Oc2ccc(O)cc21 (stereo unspecified)	44.5	5.8	8.7	
4.39	Cc1ccc(/C=C2\C(=O)c3ccccc3OC2c2ccccc2)cc1 (stereo unspecified)	57	40.8	> 1000	
4.36	Cc1ccc(/C=C2/C(=O)c3ccccc3OC2c2ccccc2)cc1 (stereo unspecified)	60.1	40.9	51.4	
4.53	O=C1/C(=C\c2ccc(Cl)cc2)C(c2ccccc2)Oc2ccccc21 (stereo unspecified)	27.4	> 1000	> 1000	
4.46	O=C1/C(=C/c2ccc(Cl)cc2)C(c2ccccc2)Oc2ccccc21 (stereo unspecified)	52	5.8	7.4	
4.71	O=C1/C(=C\c2ccc(Br)cc2)C(c2ccccc2)Oc2ccccc21 (stereo unspecified)	32.6	> 1000	> 1000	29.1
4.46	O=C1/C(=C/c2ccc(Br)cc2)C(c2ccccc2)Oc2ccccc21 (stereo unspecified)	25.9	5.7	6.9	7.23
